SMILES strings stand for the structures. In all, about 2,400 compounds went through this assay and about 2,000 (83%) were called active. So high a share suggests a set chosen from earlier hits. These entries were drawn from the full list. Values without a mark were called inactive.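 How the source made its calls: active means activation above a cutoff set at the run's mean compound activation plus 3 SD (cut at about 39% in these data); inactive means the rest.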

Sequence of Trace amine-associated receptor 1 (Homo sapiens) (Q96RJ0 whole entry, looked up): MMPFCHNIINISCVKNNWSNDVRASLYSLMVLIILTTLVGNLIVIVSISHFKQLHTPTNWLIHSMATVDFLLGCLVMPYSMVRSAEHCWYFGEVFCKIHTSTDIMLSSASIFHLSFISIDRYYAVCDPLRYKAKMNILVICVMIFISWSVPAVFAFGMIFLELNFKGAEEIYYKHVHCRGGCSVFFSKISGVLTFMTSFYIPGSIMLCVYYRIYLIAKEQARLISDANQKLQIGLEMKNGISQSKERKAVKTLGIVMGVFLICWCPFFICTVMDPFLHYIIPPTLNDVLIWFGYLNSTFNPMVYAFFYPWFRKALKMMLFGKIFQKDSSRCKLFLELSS

In the assay the target is Trace amine-associated receptor 1 (Homo sapiens) (UniProt Q96RJ0). In words: activators of TAAR1 calcium signal, triplicate retest – Fluo-8 calcium fluorescence, CHO RD-HGA16 cells, confirmation (AID 651783).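 Further: promiscuous G-alpha-16 overexpression reroutes TAAR1 signalling from cAMP to calcium; peak fluorescence divided by basal pre-compound fluorescence per well.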 The settings on record: CHO RD-HGA16 TAAR1, Fluo-8 calcium fluorescence; at 3 µM; stronger effect = higher value; scaled: DMSO 0%, maximal phenethylamine 100%. The gist of the method:
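Signal – Fluo-8 calcium fluorescence, 5 s basal then 140 s kinetic read · Assay system – RD-HGA16 CHO cells co-expressing hTAAR1 and promiscuous Gα16 · Times – Fluo-8 loading 75 min 37 °C and 30 min RT · Dosing – single nominal final dose of 3 µM per compound · Benchmarks – low DMSO wells, high PEA EC100 wells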
With `CC(C)(C)CC(=O)Nc1nc(C(N)Cc2ccc(C(F)(F)F)cc2)cs1` (centres undefined), the activation is 99% (active).

For `OC(CNCCc1ccc(Cl)cc1Cl)COc1ccccc1` (centres undefined), the activation was 87.4% (active).

Consider `Cc1ccccc1NC(=S)NC(=O)Cc1ccc(Cl)cc1`, for which the activation is 85.2% (active).

With `Cc1ccn2c(=O)c(C(=O)NCCC3=CCCCC3)c(O)nc2c1`, the activation is 106% (active). To `CSc1nc(N)c(C#N)c(-c2ccccc2Cl)c1C#N` belongs 58.5% (active); to `COc1ccc(C(N)c2csc(NC(=O)Nc3cccc(C(F)(F)F)c3)n2)cc1` (centres undefined), 45.9% (active). As for `N#Cc1ccc(OCCCN2CCC(C(O)(c3ccccc3)c3ccccc3)CC2)c(F)c1`, the activation is 36.6%. The figure for `COc1ccc(C(=O)NC(=S)NNC(=O)c2c(-c3ccccc3)noc2C)cc1` is 93% (active); for `CCCC1CCC(=NNC(=S)NCCc2ccccc2)CC1` (centres undefined) it is 73.7% (active); for `CCC(c1nnnn1Cc1ccco1)N(CCc1ccccc1)Cc1cc2cccc(C)c2[nH]c1=O` (centres undefined) it is 50.2% (active). To `COc1ccc(C(=O)NNC(=S)NC(=O)c2ccccc2)cc1` belongs 127% (active); to `Cc1ccc(NC(=O)CCN2CCc3ccccc3C2)cc1`, 88.5% (active); to `COC(=O)c1[nH]c2cccc(C)c2c1NC(=O)CN1CCCc2ccccc21`, 68.9% (active). Consider `Oc1ccc2ccc3cccc[n+]3c2c1`, for which the activation was 60.5% (active). With `O=C(Cc1ccc(Cl)cc1)NC(=S)Nc1ccccc1O`, the activation was 134% (active). To `CCc1ccccc1S(=O)(=O)Cc1ccc(C(=O)NCCc2ccccc2)o1` belongs 78.3% (active). The figure for `COc1cccc(-c2cnc(OC(C)(C)C)nc2OC(C)(C)C)c1` is 38.6% (active); for `Cc1cc(=O)oc2c(C)c(OCC(=O)NCCN3CCOCC3)ccc12` it is 2.28%; for `CC(=O)Nc1ccccc1Sc1ccc2c3c(cccc13)C(=O)N(c1ccc(C)cc1)C2=O` it is -2.82%.

As for `CC(NC(=O)c1cc(-c2ccccc2)on1)c1ccccc1` (centres undefined), the activation was 66.5% (active). The figure for `c1ccc2c(c1)OCC(CNc1ncnc3nc[nH]c13)O2` (centres undefined) is 210% (active); for `CCCCC(=O)NNC(=S)NC(=O)C(c1ccccc1)c1ccccc1` it is 152% (active); for `CN(C)CCCN(C(=O)c1ccc(S(=O)(=O)N2CCCc3ccccc32)cc1)c1nc2ccc(F)cc2s1` it is 62.2% (active).

For `CCCCOc1ccc(CSC(=N)N)cc1[N+](=O)[O-]`, the activation was 48% (active). To `CC(=O)Oc1ccc(Cn2c(C)c(C(=O)NCc3ccc(C#N)cc3)sc2=O)cc1` belongs 113% (active); to `C[C@H](NC(=O)c1ccccc1)C(=O)OCC(=O)c1c[nH]c2ccccc12`, 79.6% (active).

As for `COc1ccc(OC)c(NC(=S)N2CCc3ccccc3C2)c1`, the activation is 87.5% (active). To `CCCCCc1c(-c2ccc(OC)c(OC)c2)ncn1CCc1ccccc1OC` belongs 98.3% (active).

As to `S=C(Nc1ccc(Br)cc1)NC1CCN(Cc2ccccc2)CC1`, the activation was 62.4% (active). As to `CCOc1ccc(Br)cc1CSC(=N)N`, the activation was 73.8% (active). The figure for `Cc1ccccc1-c1nc(CS(=O)(=O)CC(=O)N2CCc3ccccc3C2)c(C)o1` is 68.7% (active); for `CCCOc1ccc(-c2c(C(=O)N/N=C/c3ccco3)nnn2-c2nonc2N)cc1` it is 73.1% (active).

Consider `c1ccc(Nc2nc(N3CCOCC3)c3ccccc3n2)cc1`, for which the activation was 93.8% (active).

Consider `CCc1ccc(-c2nn(-c3ccccc3)cc2CSC(=N)N)cc1`, for which the activation is 58.1% (active). To `O=C(Nc1ccc(F)cc1)Nc1nnc([C@H]2C[C@H](O)[C@@H](CO)O2)s1` belongs 52.9% (active); to `C#CCOc1ccc(/C=C2/C(=O)NN(c3ccccc3)C2=O)cc1OC`, 88% (active). The figure for `O=c1cnnc(Nc2ccccc2)[nH]1` is 80.2% (active). Regarding `O=C1C=C(c2ccc(Cl)cc2)C(=O)N1Nc1ccccc1`, the activation is 58.5% (active). Turning to `CN(C(=O)CN(CCO)CC(=O)N(C)C(C)(C)Cc1ccccc1)C(C)(C)Cc1ccccc1`, the activation was 101% (active).

Regarding `CCCc1cc(C(=O)Nc2ccc(C(=O)OC)cc2)cs1`, the activation was 1.29%. To `O=[N+]([O-])c1cc(S(=O)(=O)NCCc2ccccn2)ccc1Cl` belongs 76.4% (active); to `Nc1nnn(CC(=O)N/N=C/c2ccccc2)n1`, 61.6% (active); to `CCCCCc1c(-c2cccc(Br)c2)ncn1CCc1ccccc1OC`, 37.5% (active).

Regarding `COc1ccc(C(=O)NC(=S)NNC(=O)CCc2ccccc2)cc1`, the activation was 115% (active). The figure for `Nc1cc(OC(=O)c2ccccc2Br)nn1S(=O)(=O)c1ccccc1` is 59.1% (active); for `CCC(C(=O)Nc1ccc(C(C)C)cc1)c1ccccc1` (centres undefined) it is 114% (active); for `COc1cccc(N(CC(=O)N2CCc3ccccc3C2)S(C)(=O)=O)c1` it is 63.4% (active).

Take `Fc1ccc(NC(=S)N2CCc3[nH]c4ccccc4c3C2)cc1`: the activation is 32.8%. Turning to `S=C(NCCc1ccccc1)N1CCn2cccc2C1c1ccncc1` (centres undefined), the activation is 95% (active). The figure for `COc1ccc(C(=O)CN2C(=O)NC(C)(c3ccc(C)cc3)C2=O)cc1OC` (centres undefined) is 46.6% (active); for `COc1ccc(OC)c(C(c2nnnn2C(C)(C)C)N2CCc3ccccc3C2)c1` (centres undefined) it is 66.7% (active); for `O=C(c1noc2c1CCCC2)N1CCc2ccccc2C1` it is 68% (active). As for `c1ccc2c(c1)C(=NC1CCCCC1)NC2=NC1CCCCC1`, the activation is 90.4% (active).

Take `O=C(NNC(=S)NC(=O)c1cn(-c2ccccc2)nc1-c1ccccc1)c1ccncc1`: the activation was 103% (active). The figure for `CCCCCC(=O)NC(=S)NNC(=O)c1ccc([N+](=O)[O-])cc1` is 113% (active); for `COc1ccc(Cl)cc1C(=O)NNC(=S)NC(=O)/C=C/c1ccco1` it is 108% (active). The figure for `CCCn1c(O)c(CN2CCCC(C)C2)c(C)c(C#N)c1=O` (centres undefined) is 85% (active); for `S=C(NCCCc1cnc[nH]1)NCCCN(Cc1ccc(Cl)c(Cl)c1)c1ccc(Br)cn1` it is 58% (active); for `O=C1CCCN2N=C(SCC(=O)Nc3ccc(Br)cc3)SC2=N1` it is 55.6% (active).

For the compound `COc1cc(OC)cc(C(=O)N[C@H](C(=O)OCC(=O)NC(C)c2ccccc2)C(C)C)c1` (some centres undefined), the activation is 41.1% (active). To `CCc1c(-c2ccccc2OC)ncn1CCc1ccccc1OC` belongs 82.6% (active); to `CCCCCc1c(Cc2ccccc2)ncn1CCc1ccccc1OC`, 84.3% (active). `Cc1cc(C)c2cc(C#N)c(N3CCNCC3)nc2c1`: the activation was 90.6% (active). To `Cc1ccc(S(=O)(=O)N(CC(=O)N2CCc3ccccc3C2)c2cccc(Cl)c2)cc1` belongs 56.1% (active). As for `O=C(O)C1C2C=CC(O2)C1C(=O)NCCc1cccc(Cl)c1` (centres undefined), the activation is 101% (active).

Consider `O=C(NCCc1ccccc1)/C(=C\c1ccc([N+](=O)[O-])cc1)NC(=O)c1ccccc1`, for which the activation was 34.4%.

`NC(Cc1ccccc1)c1csc(Nc2cc(Oc3ccccc3)ncn2)n1` (centres undefined): the activation is 87% (active). The figure for `Nc1cccc2c1C(=O)N(Cc1nnc(-c3ccccc3Br)o1)C2=O` is 100% (active); for `CCCc1ccc(OCC(=O)NNC(=S)NC(=O)c2ccco2)cc1` it is 93.8% (active); for `CCCSc1nc2c(c(=O)n(C)c(=O)n2C)n1Cc1ccc(C)cc1` it is 61% (active).

For `COc1cc(OC)c(-n2cc(-c3ccc(Cl)cc3)[nH]c2=O)cc1Cl`, the activation was 117% (active). Regarding `CC(Oc1ccc(Cl)cc1)C(=O)OCC(=O)Nc1ncc(Cl)cc1Cl` (centres undefined), the activation was 30.3%. The figure for `Cc1cc2nc3c(=O)[nH]c(=O)nc-3n(C[C@H](O)[C@H](O)[C@H](O)CO)c2cc1C` is 121% (active); for `Cc1onc(-c2ccccc2)c1C(=O)NNC(=S)NC(=O)c1ccc(F)cc1` it is 127% (active). To `CCC(c1nnnn1Cc1ccco1)N(CCc1ccccc1)Cc1cc2ccc(OC)cc2[nH]c1=O` (centres undefined) belongs 30.9%. In the case of `CC(Oc1ccc2ccccc2c1)C(=O)NNC(=S)NC(=O)c1ccco1` (centres undefined), the activation was 76% (active).

Turning to `Cc1ccc(O)c(NC(=S)NC(=O)COc2ccc(Br)cc2)c1`, the activation was 129% (active). Consider `Cn1c(=O)c(=O)n(C)c2cc(S(=O)(=O)NCCc3ccccc3)ccc21`, for which the activation is 98.3% (active). Turning to `CCCCc1c(-c2ccc(Cl)cc2)ncn1CCc1ccccc1OC`, the activation was 81% (active). On to `Nc1c(C(=O)c2cccs2)sc2nsc(SCCN3CCCCC3)c12`, for which the activation was 85% (active).

Consider `O=C(COC(=O)Cc1ccccc1F)NCCc1ccccc1`, for which the activation was 73% (active). `O=C(Nc1ccncc1)Nc1ccc(F)cc1`: the activation is 83.6% (active). To `COc1ccc2cc(-c3[nH]ncc3CNCCn3nc(C)cc3C)ccc2c1` belongs 57.6% (active); to `CCN(CC)c1ccc2oc(=O)c(C)nc2c1`, 34.1%; to `O=C(Nc1cccc(NC(=O)c2ccc(Br)cc2)c1)c1ccccc1`, 5.69%. To `COCCCn1c(Cc2csc(Nc3cccc(Cl)c3)n2)nnc1SCC(=O)OC1CCCCC1` belongs -1.89%; to `c1ccc(C2CNCc3c2ccc2ccccc32)cc1` (centres undefined), 88.2% (active). To `NC[C@H](Cc1ccccc1)NCCc1cc(C(F)(F)F)cc(C(F)(F)F)c1` belongs 55.9% (active).

For `O=C(NCCc1ccccc1)C(=O)NCC1OCCN1S(=O)(=O)c1cccs1` (centres undefined), the activation was 70.4% (active). To `CCCCc1c(-c2ccc(Br)cc2)ncn1CCc1ccccc1OC` belongs 68.2% (active); to `O=C1CCCC(O)=C1C=NCCc1ccccc1`, 74.5% (active); to `NC(=O)C1=C[C@H](c2csc3ccccc23)C[C@H](OCc2ccc(CO)cc2)O1`, 58.4% (active). To `CN(C)CCCN(C(=O)c1ccc(S(=O)(=O)N2CCCCCC2)cc1)c1nc2ccc(Br)cc2s1` belongs 44% (active).

On to `COc1ccc(CC(N)c2csc(NC(=O)Cc3ccccc3)n2)cc1` (centres undefined), for which the activation was 57.8% (active).

Consider `CN(C)c1ccc(/C=C2\NC(=S)N(Cc3ccccc3)C2=O)cc1`, for which the activation is 51.1% (active).

Take `COc1ccc2c(c1)OC(O)(C(F)(F)C(F)F)CC2=O` (centres undefined): the activation was 38.7% (active). The figure for `Cc1c(CNCCc2ccccc2)c(C(=O)O)c(C)n1-c1ccccc1` is 88.8% (active).

With `Cc1ccc(Cl)cc1N1CCN(C(=O)c2cccc3c(=O)c(C)c(-c4ccccc4)oc23)CC1`, the activation was 113% (active).

Turning to `O=C(CSc1nc(-c2ccco2)cc(C(F)(F)F)n1)NCc1cccs1`, the activation was -0.49%. Regarding `c1ccc(-c2csc(N3CCc4ccccc4C3)n2)cc1`, the activation is 81.8% (active). On to `Cc1cccc(NC(=O)C(C)N2C(=O)C3C4CC(C(Br)C4Br)C3C2=O)c1` (centres undefined), for which the activation was 33.9%. For `Nc1nonc1-n1nnc(C(=O)N/N=C/c2ccc(Cl)cc2)c1-c1ccc2c(c1)OCO2`, the activation is 142% (active).

On to `O=C(CCCN=C1NS(=O)(=O)c2ccccc21)OCC(=O)c1ccc(F)c(F)c1`, for which the activation was 83.8% (active). To `O=C(/C=C/[C@H]1O[C@@H](n2cnc3c(NC(=O)c4ccccc4)ncnc32)[C@H](O)[C@@H]1O)NCc1ccccc1` belongs 0.79%; to `CCCCCCCCCCOC(=O)Cn1c(COc2ccc(C)cc2)[n+](C)c2ccccc21`, 109% (active). To `COc1ccc(NC(=O)C(=O)NCC(c2ccco2)N2CCc3ccccc3C2)cc1` (centres undefined) belongs 40.5% (active); to `CCOC(=O)Cc1csc(NC(=O)Nc2ccccc2)n1`, 60.1% (active).

As for `O=C(N[C@H](C(=O)N1CCC[C@H]1C(=O)NCCc1ccccc1Cl)c1ccccc1)c1ccccc1`, the activation is 83.6% (active). Take `NC(c1ccccc1)c1csc(NC(=O)Nc2cccc(C(F)(F)F)c2)n1` (centres undefined): the activation was 61.4% (active).

Consider `O=C(Nc1ccccc1)Nc1nnc(COc2ccccc2F)s1`, for which the activation is 71.7% (active). The figure for `O=Cc1c(NCCc2cccc(F)c2)c2ccccc2[nH]c1=O` is 78.3% (active). The figure for `O=C(Nc1ccc(Cl)cc1)N1CCc2[nH]c3ccccc3c2C1` is 21.7%; for `Nc1c(NCCc2ccccc2)c2ccccc2oc1=O` it is 70.5% (active). To `Cc1ccc(Sc2cc(N3CCOCC3)nc(-c3ccccc3)n2)cc1` belongs 19.1%.
